Laboratory results published in ChEMBL document CHEMBL3407398, “Comparison between loureirin A and cochinchinenin C on the interaction with human serum albumin” (Eur J Med Chem, 2015).

Experiments:
Conditions in all cases: isolated protein; call rule not given here
[1] = target: T1, Albumin (Homo sapiens, UniProt P02768); test: Binding affinity to human serum albumin assessed as quenching constant at 300K by fluorescence spectroscopy; format: ADME
In short: (§1)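 Fatty-acid-free HSA, 1.5 × 10^-6 M in 0.1 M Tris-HCl pH 7.4 with 0.1 M NaCl, titrated with ligand from ethanol stock. Each addition equilibrated 5 min. Emission recorded 300–450 nm with excitation at 280 nm, at 300, 305 and 310 K. Constants taken from the linear low-concentration region of Stern-Volmer F0/F plots.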

[2] = target: T1, Albumin; test: Binding affinity to human serum albumin assessed as quenching constant at 310K by fluorescence spectroscopy; format: ADME; in short: as §1
[3] = target: T1, Albumin; test: Binding affinity to human serum albumin assessed as Stem-Volmer quenching constant at 310K by fluorescence spectroscopy; format: ADME; in short: as §1
[4] = target: T1, Albumin; test: Binding affinity to human serum albumin assessed as induction of protein conformational changes by measuring reduction in intensity along with blue shift in peak 1 by three-dimensional fluorescence spectroscopy; parameters: scale not given: the % may be the effect or the level left
In short: (§2)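 3-D fluorescence of HSA at 1.5 × 10^-6 M, alone and with ligand at a 2:1 ligand/HSA molar ratio, in Tris-HCl pH 7.4 buffer. Excitation scanned 200–480 nm in 10 nm steps, with emission recorded 220–500 nm. Changes in intensity and position of peak 1 were compared.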

[5] = target: T1, Albumin; test: Binding affinity to human serum albumin assessed as binding constant at 305K by Stem-Volmer plot; format: ADME
In short: (§3)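 Fatty-acid-free HSA, 1.5 × 10^-6 M in 0.1 M Tris-HCl pH 7.4 / 0.1 M NaCl, was titrated with ligand from ethanol stock and equilibrated 5 min per addition. Emission was read 300–450 nm (excitation 280 nm) at 300, 305 and 310 K. Binding constants came from the quenching data across these temperatures, and thermodynamic parameters from their temperature dependence.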

[6] = target: T1, Albumin; test: Binding affinity to human serum albumin assessed as binding constant at 300K by Stem-Volmer plot; format: ADME; in short: as §3
[7] = target: T1, Albumin; test: Binding affinity to human serum albumin assessed as free energy change at 305K by thermodynamic analysis
[8] = target: T1, Albumin; test: Binding affinity to human serum albumin assessed as Stem-Volmer quenching constant at 300K by fluorescence spectroscopy; format: ADME; in short: as §1
[9] = target: T1, Albumin; test: Binding affinity to human serum albumin assessed as binding constant at 310K by Stem-Volmer plot; format: ADME; in short: as §3
[10] = target: T1, Albumin; test: Binding affinity to human serum albumin assessed as quenching constant at 305K by fluorescence spectroscopy; format: ADME; in short: as §1
[11] = target: T1, Albumin; test: Binding affinity to human serum albumin by UV-vis spectrophotometry; format: ADME
In short: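 UV-vis absorption titration at room temperature in a 10 mm quartz cuvette. HSA was held at 1.5 × 10^-6 M while ligand was varied 0–18 × 10^-6 M, and absorbance change at 280 nm was followed. Spectra of ligand alone at 1.5 × 10^-6 M were also recorded.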

[12] = target: T1, Albumin; test: Binding affinity to human serum albumin assessed as enthalpy change at 300K by thermodynamic analysis; format: ADME; in short: as §3
[13] = target: T1, Albumin; test: Binding affinity to human serum albumin assessed as free energy change at 300K by thermodynamic analysis
[14] = target: T1, Albumin; test: Binding affinity to human serum albumin assessed as Stem-Volmer quenching constant at 305K by fluorescence spectroscopy; format: ADME; in short: as §1
[15] = target: T1, Albumin; test: Binding affinity to human serum albumin assessed as induction of protein conformational changes by synchronous fluorescence spectroscopy
[16] = target: T1, Albumin; test: Binding affinity to human serum albumin assessed as free energy change at 310K by thermodynamic analysis
[17] = target: T1, Albumin; test: Binding affinity to human serum albumin assessed as induction of protein conformational changes by measuring reduction in intensity along with red shift in peak 1 by three-dimensional fluorescence spectroscopy; parameters: scale not given: the % may be the effect or the level left; in short: as §2

T1 sequence (P02768 whole entry): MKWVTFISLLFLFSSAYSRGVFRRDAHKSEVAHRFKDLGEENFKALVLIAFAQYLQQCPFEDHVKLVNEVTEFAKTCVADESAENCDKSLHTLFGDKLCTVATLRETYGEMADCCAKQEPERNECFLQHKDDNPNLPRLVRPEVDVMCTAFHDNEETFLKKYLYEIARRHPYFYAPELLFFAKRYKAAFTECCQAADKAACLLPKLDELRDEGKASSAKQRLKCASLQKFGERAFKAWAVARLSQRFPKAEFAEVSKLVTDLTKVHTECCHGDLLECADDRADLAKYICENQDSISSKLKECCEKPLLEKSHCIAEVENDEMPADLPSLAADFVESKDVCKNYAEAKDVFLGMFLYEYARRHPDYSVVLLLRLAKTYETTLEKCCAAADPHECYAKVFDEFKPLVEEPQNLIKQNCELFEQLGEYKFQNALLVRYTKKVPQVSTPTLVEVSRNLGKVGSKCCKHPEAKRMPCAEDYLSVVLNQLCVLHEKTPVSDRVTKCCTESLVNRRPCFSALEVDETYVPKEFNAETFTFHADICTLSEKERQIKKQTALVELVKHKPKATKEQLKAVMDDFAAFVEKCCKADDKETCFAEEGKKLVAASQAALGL

Row | Compound | Kq [1] [×10¹² /M/s] | Kq [2] [×10¹² /M/s] | KSV [3] [×10⁴ /M] | Activity [4] [%] | K [5] [×10⁴ /M] | K [6] [×10⁴ /M] | deltaG [7] [kJ/mol] | KSV [8] [×10⁴ /M] | K [9] [×10⁴ /M] | Kq [10] [×10¹² /M/s] | Activity [11] | deltaH [12] [kJ/mol] | deltaG [13] [kJ/mol] | KSV [14] [×10⁴ /M] | Activity [15] | deltaG [16] [kJ/mol] | Activity [17] [%]
1 | COc1ccc(C(CCc2ccc(O)cc2OC)c2cc(CCC(=O)c3ccc(O)cc3)c(OC)cc2O)cc1 (configuration not stated) [COCHINCHINENIN C] | 17.69 | 12.15 | 12.15 | 14 | 18.62 | 25.32 | -30.67 | 17.69 | 12.32 | 14.95 | Active | -55.94 | -31.09 | 14.95 | Active | -30.26 | –
2 | COc1ccc(CCC(=O)c2ccc(O)cc2)c(OC)c1 | 9.85 | 6.24 | 6.24 | – | 9.51 | 12.91 | -29.23 | 9.85 | 8.56 | 7.98 | Active | -31.98 | -29.28 | 7.98 | Active | -29.19 | 28
